SR-BI DiI inh – inhibitors of SR-BI mediated HDL lipid uptake, primary screen, ldlA[mSR-BI] cells, fluorescence, single point; inhibition, % at 12.5 µM; Scavenger receptor class B member 1 (Mus musculus), Q61009; ldlA[mSR-BI] CHO cells, DiI-HDL uptake fluorescence, 3 h; AID 488896, 2010; actives 0.96% (n = 320,000);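 active = mean replicate inhibition of at least 70% and a set share of replicates each scoring 70 or more; inconclusive = meets just one of the two criteria; inactive = fails both criteria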;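 note: 0% = median of neutral control wells and 100% = median of positive control wells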
Target sequence (Q61009 whole entry, looked up): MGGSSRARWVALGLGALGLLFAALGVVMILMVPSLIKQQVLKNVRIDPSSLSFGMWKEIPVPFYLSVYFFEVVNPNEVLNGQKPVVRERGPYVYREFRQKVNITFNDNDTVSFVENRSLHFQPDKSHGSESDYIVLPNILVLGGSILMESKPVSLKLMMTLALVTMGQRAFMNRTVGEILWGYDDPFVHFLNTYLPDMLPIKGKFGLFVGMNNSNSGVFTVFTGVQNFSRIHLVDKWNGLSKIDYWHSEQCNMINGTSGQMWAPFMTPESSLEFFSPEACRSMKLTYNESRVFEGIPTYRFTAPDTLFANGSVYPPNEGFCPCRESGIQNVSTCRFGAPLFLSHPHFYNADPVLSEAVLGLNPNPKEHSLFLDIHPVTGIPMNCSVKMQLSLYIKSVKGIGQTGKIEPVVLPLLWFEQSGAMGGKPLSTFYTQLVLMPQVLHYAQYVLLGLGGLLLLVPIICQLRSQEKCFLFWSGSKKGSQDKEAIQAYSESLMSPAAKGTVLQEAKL
SR-BI uptake up – activators of SR-BI mediated DiI-HDL uptake, primary screen, ldlA[mSR-BI] CHO cells, DiI fluorescence; 3 h; 100 = double the neutral-control signal; AID 504775, 2011; activation, % at 12.5 µM; actives 0.096% (n = 320,000);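 active = mean replicate activation of at least 60% and every replicate at or above 60%; inconclusive = mean or all-replicate condition met, but not both; inactive = mean below 60% and not all replicates reaching 60%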;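 note: 0% = median plate neutral-control signal and 100% = twice that signal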
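Material: SR-BI-overexpressing, LDLR-lacking CHO cells | Dosing: Single compound concentration, delivered by pin transfer | Probe or stimulus: Labelled HDL, 10 µg/mL | Signal: Bottom-read cell fluorescence after medium removal, ex 550/em 595 nm | Schedule: 3 h, 37 °C | Evaluation: HDL uptake via cellular fluorescence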
HSF1 activator – HSF-1 activators, primary screen, NIH3T3-HGL cells, MG132 stress, luminescence, single point; NIH3T3-HGL HSF-1 luciferase reporter, 8 h; 100% = twice DMSO control signal; activation, % at 9 µM; actives 1.7% (n = 300,000); AID 504408, 2011;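 active = mean replicate activation of at least 50% with a set share of replicates each reaching 50%; inconclusive = only one of those two conditions met; inactive = mean below 50% and too few replicates reaching it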;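 note: 0% = median of the neutral control wells and 100% = twice that signal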
MITF TRPM1 HTS – activators of MITF-driven TRPM1 promoter reporter, primary screen, cell-based, SK-MEL-5, luciferase, single point. AID 588334, 2011. actives 0.75% (n = 300,000). SK-MEL-5 TRPM1-promoter luciferase, 24 h; % of positive control, neutral wells = 0. activation, % at 12.5 µM;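 active = mean activation of at least 80% with every replicate also reaching 80%; inconclusive = mean reaches 80% but some replicate falls short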;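 note: 0% = neutral control wells and 100% = parthenolide positive control wells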
Wnt bcat act – Wnt/beta-catenin pathway activators, primary screen, cell-based, plate reader, single point | Wnt/beta-catenin reporter cell assay, activator | activation, % at 9.35 µM | actives 1.2% (n = 300,000); in the data active = activation above about 30%, passing the limit was not always enough; inconclusive = no clear call, values can overlap the other calls;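 note: 0% = neutral control wells and 100% = positive control wells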
* hit, by the source's call; ? = inconclusive; · = no result given. Sampled rows, rich in hits. Any-hit rate of the full collection: about 3.6%.

SMILES	SR-BI DiI inh	SR-BI uptake up	HSF1 activator	MITF TRPM1 HTS	Wnt bcat act
c1c2c(cc3sc(N4CCOCC4)nc13)OCO2	0	0	41	·	·
CNC[C@H]1OCCCC[C@H](C)Oc2ccc(NC(=O)CCCN(C)C)cc2C(=O)N([C@H](C)CO)C[C@@H]1C	·	·	·	·	-1
Cc1ccccc1-c1nc(CS(=O)CC(=O)NC2CCCC2)c(C)o1 (configuration not stated)	-18	18	-1	-12	0
Cc1nn2c(=O)cc(COC(=O)c3c(F)cccc3Cl)nc2s1	-31	31	·	61	50*
O=C1c2ccccc2S(=O)(=O)N1CC1CC(c2ccccc2Cl)=NO1 (configuration not stated)	8	-8	-5	94*	93*
CSc1nnc([C@H](Cc2c[nH]c3ccccc23)NC(=O)OC(C)(C)C)o1	-5	5	-6	·	20
CCSc1nnc(NC(=O)c2ccc3c(c2)OCO3)s1	-43	43	30	63	·
Cc1ccc(C(=O)N(CC(=O)NC2CCCC2)c2ccccc2F)s1	·	·	·	·	0
CCc1nnc(NS(=O)(=O)c2ccc(N)cc2)s1	-2	2	-3	10	79*
O=C(O)/C=C\C(=O)Nc1ccccc1C#Cc1ccc(Br)cc1	-2	2	56*	25	·
Cc1ccc2c(c1)Sc1c(ccc3ccccc13)N2	·	·	46	8	46*
Cn1c2nc3ccccc3c-2nc2ccccc21	·	·	·	·	39*
CC(C)(C)c1ccc(S(=O)(=O)NCC2CCN(C(=O)C(=O)c3cccs3)CC2)cc1	·	·	·	·	-6
O=C(Nc1cccc(NC(=O)c2ccc(F)cc2)c1)c1ccc(F)cc1	76*	-76	40	·	-2
Cc1ccc(CONC(=O)c2cccc(C)c2)cc1	4	-4	·	33	2
CC1(C)OC(=O)C2=C(CC(CCc3ccccc3)OC2c2ccc(F)cc2)O1 (configuration not stated)	·	·	·	·	-2
Cc1cccc(OCC(=O)Nc2nccs2)c1C	-96	?	56*	37	37*
O=C(NC1CCCC1)[C@@H]1CCCN1C(=O)[C@@H](NS(=O)(=O)c1ccc(F)cc1F)c1ccccc1	·	·	·	·	2
Cc1nnc(SCc2ccccc2)nc1-c1ccccc1	17	-17	32	88*	?
Clc1ccccc1/C=C/c1nc(-c2cccnc2)no1	6	-6	44	84*	39*
Cc1ccc(-c2cc3nc(NCCc4ccncc4)n(C)c(=O)c3s2)cc1	·	·	·	·	42*
COc1ccccc1/C=N/NC(=O)c1ccc(-c2ccccc2)cc1	79*	-79	-19	-26	0
CC1(C(=O)NCc2ccccc2)CN(S(C)(=O)=O)CC(=O)N1CCc1c[nH]c2ccccc12 (configuration not stated)	·	·	·	·	-3
CC(C)(C)c1nnc(NC(=O)COc2ccc3c(c2)OCO3)s1	-4	4	-29	85*	-2
CC(=O)Nc1ccc(C(=O)COC(=O)c2cccs2)c(F)c1	14	-14	·	127*	57*
SMILES	SR-BI DiI inh	SR-BI uptake up	HSF1 activator	MITF TRPM1 HTS	Wnt bcat act
O=C(NCC1CCOCC1)C1Cc2c(-c3ccccc3Oc3ccccc3)ccnc2O1 (configuration not stated)	·	·	·	·	-1
COc1cccc2sc(Nc3nnc(-c4ccccc4Cl)o3)nc12	23	-23	9	-37	-15
CCOc1ccc(C2C3=C(CCCC3=O)Nc3ccc4ncccc4c32)cc1 (configuration not stated)	·	·	68*	-1	2
CCOc1ccc(OCc2ccc(C(=O)N3CCOCC3)cc2)cc1	-22	22	6	·	·
N#Cc1ccccc1Cn1cc(/C=N/Nc2ccc([N+](=O)[O-])cn2)c2ccccc21	96*	-96	6	4	-3
Cc1ccc(-c2cc(C(F)F)nc(S(C)(=O)=O)n2)cc1	-1	1	305*	-33	-1
O/N=C1\CC/C(=N\O)c2nn(-c3ccccc3Cl)nc21	2	-2	-16	-5	·
CCCC(NC(=O)C(C)Sc1nnnn1C1CC1)c1ccccc1 (configuration not stated)	6	-6	·	-2	-4
COC(=O)N1Cc2ccnnc2CC1c1ccccc1-c1ccc(OC)cc1 (configuration not stated)	·	·	·	·	-4
Nc1ccc(-c2nc(-c3ccccc3)nc3ccccc23)cc1	72*	-72	-17	-13	-1
CC1(C(=O)O)CCN1C(=O)c1cccnc1Oc1ccccc1 (configuration not stated)	·	·	·	·	0
COc1ccc(O)c(/C=N/NC(=S)NCCc2ccccc2)c1	8	-8	13	-6	0
CCOC(=O)c1cnc2c(cnn2C)c1NCc1ccc(OC)cc1	79*	-79	1	6	-3
O=[N+]([O-])c1ccccc1-c1nc(-c2ccc(Br)o2)no1	-2	2	?	40	47*
CCOC(=O)C1CCN(C(=O)c2cc3c(C)cc(C)cc3[nH]2)CC1	-5	5	16	9	2
c1ccc(-c2nnc(-c3ccccn3)c(-c3ccccn3)n2)nc1	·	·	-17	·	2
CCOC(=O)N1CCC(Nc2cc(C)nc3c(-c4ccccc4OC)c(C)nn23)CC1	9	-9	2	-20	-2
CC(C)C[C@@H](CN)NC(=O)c1nc[nH]c1C(=O)N[C@@H](CC(=O)O)C(=O)CNC[C@H](C)NC(=O)c1nc[nH]c1C(=O)N[C@@H](CC(=O)O)C(=O)O	-24	24	·	0	-3
Cc1ccc(Cn2nnc(C(=O)Nc3cc(C)ccc3C)c2N)cc1	-7	7	104*	·	·
COc1ccc(/C=C/C(=O)NC(=S)Nc2cc3oc4ccccc4c3cc2OC)cc1	-14	14	4	-6	7
COCCNC(=O)C1(C)CCCN(C(=O)c2ccc(OC)c(OC)c2)C1 (configuration not stated)	·	·	·	·	1
O=S(=O)(Cc1ccccc1)N1CCN(c2ccccc2)CC1	9	-9	0	4	3
Cc1cccc(NC(=O)C(=O)N/N=C/c2ccncc2)c1	0	0	-5	-9	-3
COC(=O)c1c(NC(=S)Nc2ccccc2Cl)sc(C)c1C	75*	-75	33	-11	·
O=C(Cc1ccccc1)Nc1ccc(NC(=O)c2ccco2)nc1	35	-35	44	·	40*
Cc1c(C(=O)Nc2ccncc2)sc2nc(-c3ccc(F)cc3)cn12	77*	-77	2	28	-4
CCOC(=O)Cc1csc(NC(=O)C(NC(=O)C2CCC(C)CC2)C(C)C)n1 (configuration not stated)	-38	38	22	·	-2
Cc1nc2c(=O)n(C)c(=O)n(C)c2nc1Cl	-41	41	284*	-43	-3

From PubChem BioAssay
